Twelve molecules from ChEMBL document CHEMBL1131470, “Inhibition of human O6-alkylguanine-DNA alkyltransferase and potentiation of the cytotoxicity of chloroethylnitrosourea by 4(6)-(benzyloxy)-2,6(4)-diamino-5-(nitro or nitroso)pyrimidine derivatives and analogues” (J Med Chem, 1998) can be followed below.

pIC50: −log10 of the molar value.

The target in series [1] is T1, Methylated-DNA--protein-cysteine methyltransferase (Homo sapiens, UniProt P16455).
T1 sequence (P16455 whole entry): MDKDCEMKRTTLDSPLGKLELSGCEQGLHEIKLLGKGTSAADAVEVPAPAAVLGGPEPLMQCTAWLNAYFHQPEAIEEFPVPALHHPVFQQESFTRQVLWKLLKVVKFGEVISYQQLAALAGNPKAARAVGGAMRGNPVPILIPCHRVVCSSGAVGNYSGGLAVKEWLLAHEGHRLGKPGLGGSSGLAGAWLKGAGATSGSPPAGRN
As to the kind of experiment: In vitro inhibitory activity against human O6-alkylguanine-DNA alkyltransferase (AGAT).

Series [2] concerns HeLa. As to the kind of experiment: The compound was tested for its ability to enhance the cytotoxicity of ACNU toward HeLa S3 cells at 10 uM dose. In kind it is functional, Homo sapiens. In short, it runs like this: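 HeLa S3 cervical tumour cells (AGAT activity 418 fmol/mg protein) pretreated 2 h with test compound […], then exposed to increasing ACNU concentrations. Dose-modifying factor = IC50 for ACNU alone divided by IC50 for compound pretreatment followed by ACNU.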

Series [3] concerns HeLa. As to the kind of experiment: The compound was tested for its ability to enhance the cytotoxicity of ACNU toward HeLa S3 cells at 1 uM dose. In kind it is functional, Homo sapiens. In short, it runs like this:
(§1)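 HeLa S3 cervical tumour cells (AGAT activity 418 fmol/mg protein) pretreated with test compound for 2 h at 0.01, 0.1, 1 or 10 μM, then exposed to increasing ACNU concentrations. Cytotoxicity measured by a previously reported method. Dose-modifying factor = IC50 for ACNU alone divided by IC50 for compound pretreatment followed by ACNU.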

A short description of series [4]: The compound was tested for its ability to enhance the cytotoxicity of ACNU toward HeLa S3 cells at 10 uM dose; 'b' means toxicity appeared at this dose. The note with it: human. In kind it is cell-based. In short, it runs like this: as §1
The subject of series [5] is HeLa. As to the kind of experiment: The compound was tested for its ability to enhance the cytotoxicity of ACNU toward HeLa S3 cells at 0.1 uM dose. In kind it is functional, Homo sapiens. In short, it runs like this: as §1
For series [6], the system named is HeLa. As to the kind of experiment: The compound was tested for its ability to enhance the cytotoxicity of ACNU toward HeLa S3 cells at 0.01 uM dose. In kind it is functional, Homo sapiens. In short, it runs like this: as §1

Regarding `Nc1cc(OCc2ccccc2)nc(N)n1`, the pIC50 in series [1] was 3.77. The Dose-modifying factor in series [2] was found to be 1.

For the molecule `Nc1nc(N)c([N+](=O)[O-])c(OCc2ccccc2)n1`, the Dose-modifying factor is 4 in series [3], “Toxicity appeared at this dose” in series [4] and 1.2 in series [5].

For the molecule `Nc1nc(N)c([N+](=O)[O-])c(OCc2ccncc2)n1`, the Dose-modifying factor in series [3] is 3.9; in series [4], “Toxicity appeared at this dose”; in series [5], 1.2.

Turning to `Nc1nc(N)c(N=O)c(OCc2ccc(F)cc2)n1`, the Dose-modifying factor is 9.2 in series [3], 1.4 in series [6], “Toxicity appeared at this dose” in series [4] and 5.8 in series [5].

With `Nc1nc(N)c([N+](=O)[O-])c(OCc2ccccc2F)n1`, the Dose-modifying factor is 1.1 in series [3], “Toxicity appeared at this dose” in series [4] and 1 in series [5].

On to `Nc1nc(N)c([N+](=O)[O-])c(OCc2ccc(F)cc2)n1`, for which the Dose-modifying factor in series [3] is 5.1; in series [4] it was “Toxicity appeared at this dose”; in series [5] it was 1.5.

On to `Nc1nc(N)c([N+](=O)[O-])c(OCc2ccccn2)n1`, for which the values for the Dose-modifying factor in series [3], in series [4] and in series [5] were 1, “Toxicity appeared at this dose” and 1, respectively.

Turning to `Nc1nc(N)c([N+](=O)[O-])c(OCc2cccc(F)c2)n1`, the Dose-modifying factor is listed as 4.8 in series [3], “Toxicity appeared at this dose” in series [4] and 1.2 in series [5].

Consider `Nc1nc(N)c(N=O)c(OCc2ccncc2)n1`, for which the Dose-modifying factor in series [3] is recorded as 7.3; in series [6] it was 1; in series [4] it was “Toxicity appeared at this dose”; in series [5] it was 2.9.

Turning to `Nc1nc(N)c([N+](=O)[O-])c(OCc2cccnc2)n1`, the results for the Dose-modifying factor in series [3], in series [4] and in series [5] were 3.6, “Toxicity appeared at this dose” and 1.2, respectively.

`Nc1nc(N)c(N=O)c(OCc2ccccc2)n1`: the Dose-modifying factor turned out to be 8.8 in series [3], 1.2 in series [6] and 4.3 in series [5]. Further, the pIC50 in series [1] is 6.89.

For the molecule `Nc1nc(OCc2ccccc2)c2nc[nH]c2n1` [6-O-BENZYLGUANINE], the results for the Dose-modifying factor in series [3], in series [5] and in series [2] were 4.4, 1.3 and 7.6, respectively.
